Test results as given in ChEMBL document CHEMBL1158122, “Anti-inflammatory, anti-tumor-promoting, and cytotoxic activities of constituents of marigold (Calendula officinalis) flowers” (J Nat Prod, 2006).

Key:
[1] = Cytotoxicity against human Raji cells assessed as cell viability at 10 molar ratio; type: cell-based; conditions: read-out: Activity
Procedure, shortened: (§1)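 Raji cells were treated with 32 pmol TPA to induce EBV early antigen activation. The test agent was added at 10, 100, 500 or 1000 mol ratio relative to TPA, and Raji cell viability was measured alongside EA activation.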

NCI-H226 = experiment: Cytotoxicity against human NCI-H226 cells after 48 hrs by SRB assay; type: functional; conditions: NCI-H226, 48 h
MOLT-4 = experiment: Cytotoxicity against human MOLT-4 cells after 48 hrs by SRB assay; type: functional; conditions: MOLT-4, 48 h
[2] = Cytotoxicity against human Raji cells assessed as cell viability at 500 molar ratio; type: cell-based; conditions: read-out: Activity; procedure, shortened: as §1
SN12C = experiment: Cytotoxicity against human SN12C cells after 48 hrs by SRB assay; type: functional
[3] = Cytotoxicity against human Raji cells assessed as cell viability at 100 molar ratio; type: cell-based; conditions: read-out: Activity; procedure, shortened: as §1
[4] = Cytotoxicity against human HCT 116 cells after 48 hrs by SRB assay; type: functional; conditions: HCT-116, 48 h
UO-31 = experiment: Cytotoxicity against human UO-31 cells after 48 hrs by SRB assay; type: functional; conditions: UO-31, 48 h
Procedure, shortened: (§2)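 Tested in the NCI panel of 60 human tumour cell lines covering lung, colon, melanoma, renal, ovarian, breast and leukaemia. At least five concentrations were run in 10-fold dilutions starting from 10^-4 M. Exposure was continuous for 48 h. Growth or viability was estimated by sulforhodamine B protein staining, and GI50 values were reported.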

BT-549 = experiment: Cytotoxicity against human BT-549 cells after 48 hrs by SRB assay; type: functional; conditions: BT-549, 48 h
[5] = Cytotoxicity against human Hs 578T cells after 48 hrs by SRB assay; type: functional
NCI/ADR-RES = experiment: Cytotoxicity against human NCI/ADR-RES cells after 48 hrs by SRB assay; type: functional
RXF 393 = experiment: Cytotoxicity against human […] cells after 48 hrs by SRB assay; type: functional; conditions: RXF 393, 48 h
OVCAR-5 = experiment: Cytotoxicity against human OVCAR5 cells after 48 hrs by SRB assay; type: functional; conditions: OVCAR-5, 48 h
[6] = Cytotoxicity against human Raji cells assessed as cell viability at 1000 molar ratio; type: cell-based; conditions: read-out: Activity; procedure, shortened: as §1
Raji [7] = experiment: Inhibition of TPA-induced EBV-early antigen activation in human Raji cells at 1000 molar ratio relative to TPA; type: cell-based; parameters: scale not given: the % may be the effect or the level left; conditions: human gammaherpesvirus 4
UACC-257 = experiment: Cytotoxicity against human UACC-257 cells after 48 hrs by SRB assay; type: functional; conditions: UACC-257, 48 h; procedure, shortened: as §2
A549 = experiment: Cytotoxicity against human A549 cells after 48 hrs by SRB assay; type: functional; conditions: A549, 48 h
IGROV-1 = experiment: Cytotoxicity against human IGROV1 cells after 48 hrs by SRB assay; type: functional; conditions: IGROV-1, 48 h
HOP-62 = experiment: Cytotoxicity against human HOP-62 cells after 48 hrs by SRB assay; type: functional; conditions: HOP-62, 48 h
NCI-H322M = experiment: Cytotoxicity against human NCI-H322M cells after 48 hrs by SRB assay; type: functional
HCT-15 = experiment: Cytotoxicity against human HCT-15 cells after 48 hrs by SRB assay; type: functional; conditions: HCT-15, 48 h
K562 = experiment: Cytotoxicity against human K-562 cells after 48 hrs by SRB assay; type: functional; conditions: K562, 48 h
T47D = experiment: Cytotoxicity against human T47D cells after 48 hrs by SRB assay; type: functional; procedure, shortened: as §2
SF-268 = experiment: Cytotoxicity against human SF-268 cells after 48 hrs by SRB assay; type: functional; conditions: SF-268, 48 h
Malme-3M = experiment: Cytotoxicity against human MALME-3M cells after 48 hrs by SRB assay; type: functional
MDA-MB-435 = experiment: Cytotoxicity against human MDA-MB-435 cells after 48 hrs by SRB assay; type: functional; conditions: MDA-MB-435, 48 h
[8] = Cytotoxicity against human SK MEL28 cells after 48 hrs by SRB assay; type: functional; conditions: SK-MEL-28, 48 h
NCI-H23 = experiment: Cytotoxicity against human NCI-H23 cells after 48 hrs by SRB assay; type: functional; conditions: NCI-H23, 48 h
HCC 2998 = experiment: Cytotoxicity against human HCC2998 cells after 48 hrs by SRB assay; type: functional; conditions: HCC 2998, 48 h
MCF7 = experiment: Cytotoxicity against human MCF7 cells after 48 hrs by SRB assay; type: functional; conditions: MCF7, 48 h
EKVX = experiment: Cytotoxicity against human EKVX cells after 48 hrs by SRB assay; type: functional
SK-MEL-5 = experiment: Cytotoxicity against human SK-MEL-5 cells after 48 hrs by SRB assay; type: functional; conditions: SK-MEL-5, 48 h
OVCAR-8 = experiment: Cytotoxicity against human OVCAR8 cells after 48 hrs by SRB assay; type: functional; conditions: OVCAR-8, 48 h
PC-3 = experiment: Cytotoxicity against human PC-3 cells after 48 hrs by SRB assay; type: functional; conditions: PC-3, 48 h
SK-MEL-2 = experiment: Cytotoxicity against human SK-MEL-2 cells after 48 hrs by SRB assay; type: functional; conditions: SK-MEL-2, 48 h
[9] = Inhibition of TPA-induced EBV-early antigen activation in human Raji cells relative to TPA; type: cell-based, human gammaherpesvirus 4
Raji [10] = experiment: Inhibition of TPA-induced EBV-early antigen activation in human Raji cells at 100 molar ratio relative to TPA; type: cell-based; parameters: scale not given: the % may be the effect or the level left; conditions: human gammaherpesvirus 4
Raji [11] = experiment: Inhibition of TPA-induced EBV-early antigen activation in human Raji cells at 10 molar ratio relative to TPA; type: cell-based; parameters: scale not given: the % may be the effect or the level left; conditions: human gammaherpesvirus 4
OVCAR-3 = experiment: Cytotoxicity against human OVCAR-3 cells after 48 hrs by SRB assay; type: functional; conditions: OVCAR-3, 48 h
CAKI-1 = experiment: Cytotoxicity against human Caki-1 cells after 48 hrs by SRB assay; type: functional; conditions: CAKI-1, 48 h
U-251 = experiment: Cytotoxicity against human U251 cells after 48 hrs by SRB assay; type: functional; conditions: U-251, 48 h; procedure, shortened: as §2
Raji [12] = experiment: Inhibition of TPA-induced EBV-early antigen activation in human Raji cells at 500 molar ratio relative to TPA; type: cell-based; parameters: scale not given: the % may be the effect or the level left; conditions: human gammaherpesvirus 4
SNB-19 = experiment: Cytotoxicity against human SNB-19 cells after 48 hrs by SRB assay; type: functional; conditions: SNB-19, 48 h
TK-10 = experiment: Cytotoxicity against human TK-10 cells after 48 hrs by SRB assay; type: functional; conditions: TK-10, 48 h; procedure, shortened: as §2
UACC-62 = experiment: Cytotoxicity against human UACC-62 cells after 48 hrs by SRB assay; type: functional; conditions: UACC-62, 48 h; procedure, shortened: as §2
COLO 205 = experiment: Cytotoxicity against human COLO205 cells after 48 hrs by SRB assay; type: functional; conditions: COLO 205, 48 h
NCI-H522 = experiment: Cytotoxicity against human NCI-H522 cells after 48 hrs by SRB assay; type: functional; conditions: NCI-H522, 48 h
786-0 = experiment: Cytotoxicity against human 786-0 cells after 48 hrs by SRB assay; type: functional; conditions: 786-0, 48 h
SW-620 = experiment: Cytotoxicity against human SW620 cells after 48 hrs by SRB assay; type: functional; conditions: SW-620, 48 h
HL-60 = experiment: Cytotoxicity against human HL-60 cells after 48 hrs by SRB assay; type: functional; conditions: HL-60, 48 h
HT-29 = experiment: Cytotoxicity against human HT-29 cells after 48 hrs by SRB assay; type: functional; conditions: HT-29, 48 h
KM12 = experiment: Cytotoxicity against human KM12 cells after 48 hrs by SRB assay; type: functional; conditions: KM12, 48 h
MDA-MB-231 = experiment: Cytotoxicity against human MDA-MB-231 cells after 48 hrs by SRB assay; type: functional; conditions: MDA-MB-231, 48 h
LOX IMVI = experiment: Cytotoxicity against human LOX IMVI cells after 48 hrs by SRB assay; type: functional
ACHN = experiment: Cytotoxicity against human ACHN cells after 48 hrs by SRB assay; type: functional
NCI-H460 = experiment: Cytotoxicity against human NCI-H460 cells after 48 hrs by SRB assay; type: functional; conditions: NCI-H460, 48 h
CCRF-CEM = experiment: Cytotoxicity against human CCRF-CEM cells after 48 hrs by SRB assay; type: functional

IC50 [9]: 479 molar ratio
Compound: COC(=O)[C@H]1O[C@@H](O[C@H]2CC[C@]3(C)[C@H]4CC=C5[C@@H]6CC(C)(C)CC[C@]6(C(=O)O)CC[C@@]5(C)[C@]4(C)CC[C@H]3C2(C)C)[C@H](O)[C@@H](O[C@@H]2O[C@H](CO)[C@H](O)[C@H](O)[C@H]2O)[C@@H]1O
viability at 10 molar ratio [1]: > 80% | GI50 (NCI-H226): 6.18 µM | GI50 (MOLT-4): 2170 nM | viability at 500 molar ratio [2]: > 80% | GI50 (SN12C): 6.34 µM | viability at 100 molar ratio [3]: > 80% | GI50 [4]: 6.39 µM | GI50 (UO-31): 33.3 µM | GI50 (BT-549): 6.93 µM | GI50 [5]: 8.77 µM | GI50 (NCI/ADR-RES): 7.24 µM | GI50 (RXF 393): 11.3 µM | GI50 (OVCAR-5): 7.31 µM | viability at 1000 molar ratio [6]: 70% | Activity (Raji [7]): 10% | GI50 (UACC-257): 6.89 µM | GI50 (A549): 7.22 µM | GI50 (IGROV-1): 20.1 µM | GI50 (HOP-62): 6.21 µM | GI50 (NCI-H322M): 7.59 µM | GI50 (HCT-15): 6.57 µM | GI50 (K562): 8.17 µM | GI50 (T47D): 8.16 µM | GI50 (SF-268): 7.56 µM | GI50 (Malme-3M): 6.22 µM | GI50 (MDA-MB-435): 13.3 µM | GI50 [8]: 10.2 µM | GI50 (NCI-H23): 6.46 µM | GI50 (HCC 2998): 7.14 µM | GI50 (MCF7): 9.93 µM | GI50 (EKVX): 6.59 µM | GI50 (SK-MEL-5): 6.14 µM | GI50 (OVCAR-8): 9.96 µM | GI50 (PC-3): 6.43 µM | GI50 (SK-MEL-2): 11.9 µM | Activity (Raji [10]): 71.2% | Activity (Raji [11]): 100% | GI50 (OVCAR-3): 13.9 µM | GI50 (CAKI-1): 12.2 µM | GI50 (U-251): 6.08 µM | Activity (Raji [12]): 47.2% | GI50 (SNB-19): 6.82 µM | GI50 (TK-10): 7.22 µM | GI50 (UACC-62): 6.23 µM | GI50 (COLO 205): 8.64 µM | GI50 (NCI-H522): 10.5 µM | GI50 (786-0): 6.36 µM | GI50 (SW-620): 7.28 µM | GI50 (HL-60): 6.92 µM | GI50 (HT-29): 12.4 µM | GI50 (KM12): 8.83 µM | GI50 (MDA-MB-231): 7.28 µM | GI50 (LOX IMVI): 6.27 µM | GI50 (ACHN): 5.99 µM | GI50 (NCI-H460): 11.5 µM | GI50 (CCRF-CEM): 5.79 µM
